Article PMC4448975 (Pharmacology Research & Perspectives, 2015)

Key:
human ADA2 = molecular target: T1, human ADA2 (Homo sapiens, UniProt Q9NZK5); experiment: Deamination of substrates in ADA2-expressing HEK293 cells; type: biochemical; conditions: compared with Mock cells; substance = substrate
T1 sequence (Q9NZK5 30-511): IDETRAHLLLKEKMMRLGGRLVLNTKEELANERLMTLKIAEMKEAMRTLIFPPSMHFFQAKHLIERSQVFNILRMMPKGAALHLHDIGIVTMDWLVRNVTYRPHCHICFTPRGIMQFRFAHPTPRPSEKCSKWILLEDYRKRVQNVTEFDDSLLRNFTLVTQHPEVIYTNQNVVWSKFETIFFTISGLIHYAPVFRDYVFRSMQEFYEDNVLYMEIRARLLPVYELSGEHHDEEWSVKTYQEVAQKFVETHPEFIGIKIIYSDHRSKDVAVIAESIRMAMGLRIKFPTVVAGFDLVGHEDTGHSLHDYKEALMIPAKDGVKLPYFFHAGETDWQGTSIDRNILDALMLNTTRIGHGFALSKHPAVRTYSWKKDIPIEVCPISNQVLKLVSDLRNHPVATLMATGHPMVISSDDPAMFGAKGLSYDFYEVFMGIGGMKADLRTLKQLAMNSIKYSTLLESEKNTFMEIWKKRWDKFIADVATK

[1] = molecular target: T2, ADA in mouse erythrocytes (Mus musculus, UniProt P03958); experiment: Inhibition of ADA-catalyzed deamination in mouse erythrocytes; type: biochemical; conditions: for inhibition at 100 µM: read-out: inhibition of the enzyme activity (deamination of cordycepin)
T2 sequence (P03958 1-352): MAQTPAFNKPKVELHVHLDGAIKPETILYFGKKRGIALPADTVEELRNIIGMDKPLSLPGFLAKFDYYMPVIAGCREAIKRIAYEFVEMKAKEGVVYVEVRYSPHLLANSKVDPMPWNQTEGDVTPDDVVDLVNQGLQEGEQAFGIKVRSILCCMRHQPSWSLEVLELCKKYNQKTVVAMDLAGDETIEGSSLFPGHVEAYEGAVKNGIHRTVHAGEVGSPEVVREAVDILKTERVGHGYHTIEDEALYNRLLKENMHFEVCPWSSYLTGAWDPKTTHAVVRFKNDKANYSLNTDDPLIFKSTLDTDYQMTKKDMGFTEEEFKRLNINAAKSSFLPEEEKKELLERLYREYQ

[2] = molecular target: T3, ADA in human erythrocytes (Homo sapiens, UniProt P00813); experiment: Inhibition of ADA-catalyzed deamination of cordycepin in human erythrocytes; type: biochemical
T3 sequence (P00813 1-363): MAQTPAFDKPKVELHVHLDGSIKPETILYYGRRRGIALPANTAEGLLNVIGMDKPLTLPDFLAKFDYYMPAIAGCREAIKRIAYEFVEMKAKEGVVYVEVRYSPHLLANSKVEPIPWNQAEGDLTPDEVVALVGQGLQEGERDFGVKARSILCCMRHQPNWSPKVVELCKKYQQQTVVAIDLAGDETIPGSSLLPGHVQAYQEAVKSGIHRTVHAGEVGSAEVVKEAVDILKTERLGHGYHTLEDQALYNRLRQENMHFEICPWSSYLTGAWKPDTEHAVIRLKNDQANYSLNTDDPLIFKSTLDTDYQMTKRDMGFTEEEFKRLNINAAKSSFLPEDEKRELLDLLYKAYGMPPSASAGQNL
Outline: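 Human erythrocytes were incubated with cordycepin in 400 mmol/L sodium acetate buffer, pH 5.8, at 37°C after a 3 min preincubation. Inhibitors were present and cordycepin concentrations were varied. Reactions were stopped with acetonitrile and centrifuged. 3′-Deoxyinosine was quantified by reversed-phase HPLC (6% acetonitrile, 1.0 mL/min, 260 nm). Inhibition type and Ki were derived from Dixon plots.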

[3] = molecular target: T4, ADA1 in Jurkat cell homogenates (Homo sapiens, UniProt P00813); experiment: Inhibition of cordycepin deamination in Jurkat cell homogenates; type: biochemical; conditions: substrate 100 μmol/L, inhibitor 50 μmol/L
T4 sequence (P00813 1-363): T3 sequence (P00813 1-363)

Jurkat cells = experiment: Cell viability; type: cell-based, human; conditions: 24 h, MTT
Outline: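 Jurkat cells kept in RPMI-1640 with 10% FBS, penicillin–streptomycin, NaHCO3 and glutamine at 37°C, 5% CO2. Cells were seeded at 1 × 10^4 per well. […] Viability was read by MTT kit. Mean ± SD of three independent determinations; ANOVA with Dunnett's test.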

For Nc1ncnc2c1ncn2[C@@H]1O[C@H](CO)[C@@H](O)[C@H]1O [adenosine], the “deamination activity toward the substrate in ADA2-expressing HEK293 cells” value (human ADA2) was “comparable to those in Mock cells”.

O=C1C[C@@H](c2ccc(O)cc2)Oc2cc(O)cc(O)c21 [naringenin] gave an inhibition at 100 µM [1] of 0 to 10%.

In the case of O=c1c(O)c(-c2ccc(O)cc2)oc2cc(O)cc(O)c12 [kaempferol], the inhibition at 100 µM [1] is reported as 0 to 10%.

For Nc1ncnc2c1ncn2[C@H]1C[C@H](O)[C@@H](CO)O1 [2′-deoxyadenosine], the “deamination activity toward the substrate in ADA2-expressing HEK293 cells” value (human ADA2) was “comparable to those in Mock cells”.

Molecule O=c1c(O)c(-c2cc(O)c(O)c(O)c2)oc2cc(O)cc(O)c12 [myricetin] has an inhibition at 100 µM [1] of 0 to 10%.

Work on C[C@@H]1O[C@@H](O[C@H]2[C@H](Oc3cc(O)c4c(c3)O[C@H](c3ccc(O)cc3)CC4=O)O[C@H](CO)[C@@H](O)[C@@H]2O)[C@H](O)[C@H](O)[C@H]1O [Naringin, naringin] yielded a Ki ([1]; mouse erythrocytes, substrate 2′-deoxyadenosine, Dixon plot) of 197 µM, a Ki ([1]; mouse erythrocytes, substrate adenosine, Dixon plot) of 371 ± 10.1 µM and a Ki ([1]; mouse erythrocytes, substrate cordycepin, Dixon plot) of 58.8 ± 0.7 µM. For the same molecule, the “inhibition of cordycepin deamination in the erythrocytes (in words)” value ([1]; erythrocytes, 100 μmol/L cordycepin, 100 μmol/L inhibitor, 37°C (Fig.4)) was “moderately inhibited”, the “inhibition pattern against the cordycepin deamination” value ([1]; mouse erythrocytes, Dixon plot) was “competitive” and the inhibition at 100 µM [1] was 20%. The Ki [2] was 168 ± 22.4 µM, the “inhibition pattern against the cordycepin deamination” value ([2]; human erythrocytes, Dixon plot) was “competitively” and the “inhibition of deamination of cordycepin in Jurkat cell homogenates” value [3] was “moderately”.

In the case of OC[C@H]1O[C@@H](n2cnc3c2NC=NC[C@H]3O)C[C@@H]1O [Pentostatin], the “effect on the cytotoxic effect of cordycepin” value (Jurkat cells; Jurkat cells cotreated with cordycepin and 50 μmol/L inhibitor) is reported as “stronger cytotoxicity”.

In the case of Nc1ncnc2c1ncn2[C@@H]1O[C@H](CO)C[C@H]1O [Cordycepin, 3′-deoxyadenosine], the “cell viability of the Jurkat cells” value (Jurkat cells; cordycepin alone) is reported as “concentration-dependently decreased the cell viability”.

For O=c1c(O)c(-c2ccc(O)c(O)c2)oc2cc(O)cc(O)c12 [quercetin], the inhibition at 100 µM [1] was 0 to 10%.
